Source: ChEMBL document CHEMBL3244134, “Potential anticancer agents. 16. Methotrexate analogues with a modified peptide side chain” (J Med Chem, 1978)
Values joined by “and” are separate entries in the source; they are usually repeats but may differ in a detail not shown here. Equal values may be shown once.

Assays:
L1210 [1] = test: Antitumor activity against mouse L1210 cells allografted in BDF1 mouse assessed as increase in life span at 90 mg/kg administered 9 times starting 24 hrs post challenge relative to control; type: functional; conditions: L1210, 24 h
In short: (§1)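 L1210 leukemia: BDF1 mice inoculated ip with 10⁶ leukemic cells. Treatment started 24 h after inoculation, given daily in aqueous solution at pH 8.0–8.4. Survival of treated mice compared with untreated controls, expressed as %ILS = (T/C − 1) × 100.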

L1210 [2] = test: Antitumor activity against mouse L1210 cells allografted in BDF1 mouse assessed as increase in life span at 78 mg/kg administered 9 times starting 24 hrs post challenge relative to control; type: functional; conditions: L1210, 24 h; in short: as §1
[3] = Toxicity in Wistar rat administered as single dose; type: organism-based; conditions: in vivo
In short: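 LD50 determined from single doses in Wistar rats, reported in mg/kg and mmol/kg.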

W256 [4] = test: Antitumor activity against rat Walker 256 cells allografted in rat assessed as tumor growth inhibition at 60 mg/kg administered 14 times starting 7 days post challenge relative to control; conditions: W256, 7 days, read-out: TGI
L1210 [5] = test: Antitumor activity against mouse L1210 cells allografted in BDF1 mouse assessed as increase in life span at 23 mg/kg administered 7 times starting 24 hrs post challenge relative to control; type: functional; conditions: L1210, 24 h; in short: as §1
L1210 [6] = test: Antitumor activity against mouse L1210 cells allografted in BDF1 mouse assessed as increase in life span at 33 mg/kg administered 6 times starting 24 hrs post challenge relative to control; type: functional; conditions: L1210, 24 h; in short: as §1
L1210 [7] = test: Antitumor activity against mouse L1210 cells allografted in BDF1 mouse assessed as increase in life span at 25 mg/kg administered 6 times starting 24 hrs post challenge relative to control; type: functional; conditions: L1210, 24 h; in short: as §1
L1210 [8] = test: Antitumor activity against mouse L1210 cells allografted in BDF1 mouse assessed as increase in life span at 20 mg/kg administered 7 times starting 24 hrs post challenge relative to control; type: functional; conditions: L1210, 24 h; in short: as §1
L1210 [9] = test: Antitumor activity against mouse L1210 cells allografted in BDF1 mouse assessed as increase in life span at 50 mg/kg administered 6 times starting 24 hrs post challenge relative to control; type: functional; conditions: L1210, 24 h; in short: as §1
L1210 [10] = test: Antitumor activity against mouse L1210 cells allografted in BDF1 mouse assessed as increase in life span at 45 mg/kg administered 10 times starting 24 hrs post challenge relative to control; type: functional; conditions: L1210, 24 h; in short: as §1
W256 [11] = test: Antitumor activity against […] 256 cells allografted in rat assessed as tumor growth inhibition at 40 mg/kg administered 9 times starting 7 days post challenge relative to control; conditions: W256, 7 days, read-out: TGI
L1210 [12] = test: Antitumor activity against mouse L1210 cells allografted in BDF1 mouse assessed as increase in life span at 10 mg/kg administered 8 times starting 24 hrs post challenge relative to control; type: functional; conditions: L1210, 24 h
In short: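 BDF1 mice inoculated ip with 10⁶ L1210 leukemia cells; daily dosing in aqueous solution at pH 8.0–8.4 starting 24 h after inoculation. Increase in life span computed as %ILS = (T/C − 1) × 100.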

W256 [13] = test: Antitumor activity against […] 256 cells allografted in rat assessed as tumor growth inhibition at 8 mg/kg administered 14 times starting 24 hrs post challenge relative to control; type: functional; conditions: W256, 24 h, read-out: TGI

SMILES: CC(C)C[C@H](NC(=O)c1ccc(N(C)Cc2cnc3nc(N)nc(N)c3n2)cc1)C(=O)O
- ILS at 90 mg/kg (L1210 [1]): 24%

SMILES: CCC(NC(=O)c1ccc(N(C)Cc2cnc3nc(N)nc(N)c3n2)cc1)C(=O)O (stereo not given)
- ILS at 78 mg/kg (L1210 [2]): 16%
- LD50 [3]: 925 mg/kg and 2250 µmol/kg
- inhibition in vivo at 60 mg/kg (W256 [4]): 47%

SMILES: CN(Cc1cnc2nc(N)nc(N)c2n1)c1ccc(C(=O)NCC(=O)O)cc1
- LD50 [3]: 250 mg/kg and 650 µmol/kg
- ILS at 23 mg/kg (L1210 [5]): 0%

SMILES: CC(NC(=O)c1ccc(N(C)Cc2cnc3nc(N)nc(N)c3n2)cc1)C(=O)O.O (stereo not given)
- LD50 [3]: 349 mg/kg and 810 µmol/kg
- ILS at 33 mg/kg (L1210 [6]): 0%

SMILES: CN(Cc1cnc2nc(N)nc(N)c2n1)c1ccc(C(=O)NCCC(=O)O)cc1.O
- LD50 [3]: 250 mg/kg and 580 µmol/kg
- ILS at 25 mg/kg (L1210 [7]): 19%

SMILES: CC(C)C(NC(=O)c1ccc(N(C)Cc2cnc3nc(N)nc(N)c3n2)cc1)C(=O)O (stereo not given)
- LD50 [3]: 200 mg/kg and 470 µmol/kg
- ILS at 20 mg/kg (L1210 [8]): 0%

SMILES: CN(CC(=O)O)C(=O)c1ccc(N(C)Cc2cnc3nc(N)nc(N)c3n2)cc1.O
- ILS at 50 mg/kg (L1210 [9]): 0%
- LD50 [3]: 400 mg/kg and 920 µmol/kg

SMILES: CN(Cc1cnc2nc(N)nc(N)c2n1)c1ccc(C(=O)N[C@@H](Cc2ccccc2)C(=O)O)cc1.O
- ILS at 45 mg/kg (L1210 [10]): 14%
- LD50 [3]: 500 mg/kg and 1020 µmol/kg
- inhibition in vivo at 40 mg/kg (W256 [11]): 58%

SMILES: CN(Cc1cnc2nc(N)nc(N)c2n1)c1ccc(C(=O)NCCCC(=O)O)cc1.O
- LD50 [3]: 106 mg/kg and 250 µmol/kg
- ILS at 10 mg/kg (L1210 [12]): 0%
- inhibition in vivo at 8 mg/kg (W256 [13]): 55%
